ChEMBL document CHEMBL3102768, “Synthesis, biological evaluation and SAR of 3-benzoates of ingenol for treatment of actinic keratosis and non-melanoma skin cancer” (Bioorg Med Chem Lett, 2014)

Columns and labels:
[1] = Immunostimulatory activity in polymorphonuclear leukocytes (unknown origin) assessed as induction of oxidative burst after 40 mins by fluorescence assay; assay type: functional, cell-based
Summary of the method: (§1)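 PMN were isolated from fresh buffy coats. Cells were incubated 40 min at ambient temperature with titrated compound (top concentration 10 µM) pre-mixed with hydroethidine. Respiratory burst was read as fluorescence at ex 485/em 579 nm. EC50 is the concentration giving 50% of the maximum effect of ingenol 3-angelate; Emax is the maximal response relative to it.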

[2] = biological target: Protein kinase C delta type (Homo sapiens, UniProt Q05655); assay: Activation of PKCdelta (unknown origin) after 40 mins
Protein kinase C delta type, sequence (Q05655 whole entry): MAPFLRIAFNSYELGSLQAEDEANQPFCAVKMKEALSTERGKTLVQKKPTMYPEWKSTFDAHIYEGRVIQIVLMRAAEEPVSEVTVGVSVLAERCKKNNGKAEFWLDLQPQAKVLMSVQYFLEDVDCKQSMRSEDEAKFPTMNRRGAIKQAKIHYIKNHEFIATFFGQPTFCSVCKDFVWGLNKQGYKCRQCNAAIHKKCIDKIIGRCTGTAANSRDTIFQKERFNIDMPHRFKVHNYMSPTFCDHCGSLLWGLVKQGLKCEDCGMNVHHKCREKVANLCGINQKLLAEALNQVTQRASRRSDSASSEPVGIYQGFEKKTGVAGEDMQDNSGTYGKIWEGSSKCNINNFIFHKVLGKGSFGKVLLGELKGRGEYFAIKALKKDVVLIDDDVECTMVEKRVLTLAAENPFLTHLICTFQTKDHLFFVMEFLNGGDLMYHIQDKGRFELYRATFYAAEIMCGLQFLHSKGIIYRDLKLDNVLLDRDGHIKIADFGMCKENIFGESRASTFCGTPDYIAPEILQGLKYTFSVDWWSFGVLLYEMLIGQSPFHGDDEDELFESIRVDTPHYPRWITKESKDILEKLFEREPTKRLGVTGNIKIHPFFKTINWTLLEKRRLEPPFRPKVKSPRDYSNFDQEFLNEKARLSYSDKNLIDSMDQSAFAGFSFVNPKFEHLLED
Summary of the method: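 In vitro PKCδ phosphorylation of a PKC peptide substrate, with 0.05 mg/mL phosphatidylserine and no diacylglycerol. Compounds were tested as a twelve-point semilog dilution series starting at 10 µM. The reaction was started with ATP and run 40 min at room temperature.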

[3] = system: Keratinocyte; assay: Induction of proimflammatory activity in human primary epidermal keratinocytes assessed as IL-8 release after 6 hrs relative to ingenol 3-angelate; assay type: functional
Summary of the method: (§2)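 Adult log-phase primary epidermal keratinocytes were seeded at 10,000 cells/well. Cells were incubated with titrated compound for 6 h at 37 °C in 5% CO2. Secreted IL8 was measured by Meso Scale 4-spot cytokine plates or by HTRF. EC50 and Emax were referenced to the maximal response of ingenol 3-angelate.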

[4] = Chemical stability of the compound in aqueous buffer with less than 30% organic solvent assessed as compound recovery at pH 7.4 measured over 16 hrs by HPLC analysis; assay type: physicochemical; conditions: read-out: Drug recovery
Summary of the method: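 A DMSO stock was diluted into pre-heated (37 °C) aqueous buffer pH 7.4 to ≤30% v/v organic content. The solution was held at 37 °C in the HPLC autosampler and injected within 5 min, then repeatedly over 16 h. Recovery was taken from the decrease in compound peak area, with UV detection normally at 270 nm.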

[5] = system: Keratinocyte; assay: Induction of proimflammatory activity in human primary epidermal keratinocytes assessed as IL-8 release after 6 hrs; assay type: functional, cell-based; summary of the method: as §2
[6] = system: HeLa; assay: Induction of necrosis in human HeLa cells assessed as remaining metabolic activity after 30 mins by resazurin dye-based assay; assay type: functional; conditions: 0.5 h, read-out: LC50 (the source's name)
Summary of the method: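 HeLa cells were exposed to increasing concentrations up to 400 µM for 30 min at 37 °C. Metabolic activity was then measured with a resazurin-based dye (PrestoBlue). LC50 is the concentration giving 50% loss of metabolic activity.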

[7] = system: Keratinocyte; assay: Induction of proimflammatory activity in human primary epidermal keratinocytes assessed as TNFalpha release after 6 hrs relative to ingenol 3-angelate; assay type: functional
Summary of the method: (§3)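 Adult log-phase primary epidermal keratinocytes were seeded at 10,000 cells/well. Cells were incubated with titrated compound for 6 h at 37 °C in 5% CO2. Secreted TNFα was measured by Meso Scale 4-spot cytokine plates. EC50 and Emax were referenced to the maximal response of ingenol 3-angelate.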

[8] = system: Keratinocyte; assay: Induction of proimflammatory activity in human primary epidermal keratinocytes assessed as TNFalpha release after 6 hrs; assay type: functional, cell-based; summary of the method: as §3
[9] = Immunostimulatory activity in polymorphonuclear leukocytes (unknown origin) assessed as induction of oxidative burst after 40 mins by fluorescence assay relative to ingenol 3-angelate; assay type: functional; summary of the method: as §1

Row | Structure (SMILES) | EC50 [1] [nM] | EC50 [2] [nM] | Emax [3] [%] | remaining at 16 h [4] [%] | EC50 [5] [nM] | CC50 [6] [nM] | Emax [7] [%] | EC50 [8] [nM] | Emax [9] [%]
1 | CC1=C[C@]23C(=O)[C@@H](C=C(CO)[C@@H](O)[C@]2(O)[C@H]1OCc1ccccc1)[C@H]1[C@@H](C[C@H]3C)C1(C)C | 4540 | > 10000 | 58 | > 95 | 4520 | 378000 |  |  | 
2 | CNc1ccccc1C(=O)O[C@H]1C(C)=C[C@]23C(=O)[C@@H](C=C(CO)[C@@H](O)[C@]12O)[C@H]1[C@@H](C[C@H]3C)C1(C)C | 6.7 | 2.5 | 99 | 68 | 0.79 | 95000 | 134 | 1 | 113
3 | CC(=O)Nc1cccc(C)c1C(=O)O[C@H]1C(C)=C[C@]23C(=O)[C@@H](C=C(CO)[C@@H](O)[C@]12O)[C@H]1[C@@H](C[C@H]3C)C1(C)C | 538 | 988 | 92 | 82 | 534 |  | 92 | 632 | 113
4 | CC1=C[C@]23C(=O)[C@@H](C=C(CO)[C@@H](O)[C@]2(O)[C@H]1OC(=O)c1ccccc1)[C@H]1[C@@H](C[C@H]3C)C1(C)C | 6 | 6.1 | 54 |  |  |  | 60 |  | 110
5 | CC1=C[C@]23C(=O)[C@@H](C=C(CO)[C@@H](O)[C@]2(O)[C@H]1OC(=O)c1c(Cl)cccc1Cl)[C@H]1[C@@H](C[C@H]3C)C1(C)C | 21 | 19.8 | 45 | > 95 | 113 | 59000 | 42 | 278 | 123
6 | CCCCCCCCCCCCCCCCNc1ccccc1C(=O)O[C@H]1C(C)=C[C@]23C(=O)[C@@H](C=C(CO)[C@@H](O)[C@]12O)[C@H]1[C@@H](C[C@H]3C)C1(C)C | 1340 |  | 125 | 90 | 61 |  | 120 | 200 | 94
7 | CC1=C[C@]23C(=O)[C@@H](C=C(CO)[C@@H](O)[C@]2(O)[C@H]1OC(=O)c1ccccc1Br)[C@H]1[C@@H](C[C@H]3C)C1(C)C | 4.3 | 3.8 | 93 | 44 | 2.3 | 141000 | 96 | 8.2 | 99
8 | COc1cccc(NCc2ccccc2)c1C(=O)O[C@H]1C(C)=C[C@]23C(=O)[C@@H](C=C(CO)[C@@H](O)[C@]12O)[C@H]1[C@@H](C[C@H]3C)C1(C)C | 23 |  | 117 | > 95 | 6.6 | 400000 | 120 | 19 | 112
9 | CNc1cccc(F)c1C(=O)O[C@H]1C(C)=C[C@]23C(=O)[C@@H](C=C(CO)[C@@H](O)[C@]12O)[C@H]1[C@@H](C[C@H]3C)C1(C)C | 9.3 |  | 145 | 74 | 3 | 152000 | 174 | 4.1 | 123
10 | CC1=C[C@]23C(=O)[C@@H](C=C(CO)[C@@H](O)[C@]2(O)[C@H]1OC(=O)c1c(N)cccc1F)[C@H]1[C@@H](C[C@H]3C)C1(C)C | 12 |  | 104 | 66 | 8.6 | 201000 | 104 | 10 | 133
11 | COc1cccc(N)c1C(=O)O[C@H]1C(C)=C[C@]23C(=O)[C@@H](C=C(CO)[C@@H](O)[C@]12O)[C@H]1[C@@H](C[C@H]3C)C1(C)C | 25 |  | 111 | > 95 | 41 |  | 83 | 108 | 109
12 | CNc1cccc(Cl)c1C(=O)O[C@H]1C(C)=C[C@]23C(=O)[C@@H](C=C(CO)[C@@H](O)[C@]12O)[C@H]1[C@@H](C[C@H]3C)C1(C)C | 21 |  | 105 | > 95 | 18 | 145000 | 97 | 21 | 124
13 | CC1=C[C@]23C(=O)[C@@H](C=C(CO)[C@@H](O)[C@]2(O)[C@H]1OC(=O)c1c(C)cccc1NCc1ccccc1)[C@H]1[C@@H](C[C@H]3C)C1(C)C | 42 |  | 122 | > 95 | 3.8 | 187000 | 126 | 7.6 | 103
14 | CNc1cccc(C)c1C(=O)O[C@H]1C(C)=C[C@]23C(=O)[C@@H](C=C(CO)[C@@H](O)[C@]12O)[C@H]1[C@@H](C[C@H]3C)C1(C)C | 46 |  | 127 | > 95 | 12 | 105000 | 143 | 16 | 136
15 | CCCCCCCCCCCCNc1ccccc1C(=O)O[C@H]1C(C)=C[C@]23C(=O)[C@@H](C=C(CO)[C@@H](O)[C@]12O)[C@H]1[C@@H](C[C@H]3C)C1(C)C | 25 |  | 111 |  | 16 | 400000 | 150 | 14 | 78
16 | CC1=C[C@]23C(=O)[C@@H](C=C(CO)[C@@H](O)[C@]2(O)[C@H]1OC(=O)c1ccccc1NCc1ccccc1)[C@H]1[C@@H](C[C@H]3C)C1(C)C | 8.6 |  | 115 | 65 | 1.2 | 168000 | 128 | 1.5 | 127
17 | CC1=C[C@]23C(=O)[C@@H](C=C(CO)[C@@H](O)[C@]2(O)[C@H]1OC(=O)c1c(N)cccc1Cl)[C@H]1[C@@H](C[C@H]3C)C1(C)C | 7.1 |  | 104 | 93 | 20 | 185000 | 108 | 28 | 161
18 | CC1=C[C@]23C(=O)[C@@H](C=C(CO)[C@@H](O)[C@]2(O)[C@H]1OC(=O)c1c(C)cccc1Cl)[C@H]1[C@@H](C[C@H]3C)C1(C)C | 6.6 |  | 52 | > 95 | 51 | 126000 | 52 | 54 | 130
19 | CC1=C[C@]23C(=O)[C@@H](C=C(CO)[C@@H](O)[C@]2(O)[C@H]1OC(=O)c1ccccc1C(C)C)[C@H]1[C@@H](C[C@H]3C)C1(C)C | 11 |  | 86 | 70 | 4.4 | 110000 | 96 | 5.7 | 120
20 | CC1=C[C@]23C(=O)[C@@H](C=C(CO)[C@@H](O)[C@]2(O)[C@H]1OC(=O)c1ccccc1N)[C@H]1[C@@H](C[C@H]3C)C1(C)C | 15 |  | 101 | 58 | 3.4 | 199000 | 112 | 5.5 | 116
21 | C/C=C(/C)C(=O)O[C@H]1C(C)=C[C@]23C(=O)[C@@H](C=C(CO)[C@@H](O)[C@]12O)[C@H]1[C@@H](C[C@H]3C)C1(C)C [INGENOL MEBUTATE] | 8.7 |  |  |  |  | 230000 |  |  | 
22 | CC1=C[C@]23C(=O)[C@@H](C=C(CO)[C@@H](O)[C@]2(O)[C@H]1OC(=O)c1ccccc1C)[C@H]1[C@@H](C[C@H]3C)C1(C)C | 5.7 |  | 58 | 73 | 15 | 115000 | 64 | 13 | 107
23 | CC1=C[C@]23C(=O)[C@@H](C=C(CO)[C@@H](O)[C@]2(O)[C@H]1OC(=O)c1ccccc1OC(C)C)[C@H]1[C@@H](C[C@H]3C)C1(C)C | 8.7 |  | 105 | 65 | 2.7 | 192000 | 101 | 4 | 113
